A selection: hits, their analogues and other compounds. The true share with any hit is near 2.8%.
NPY1 pot ag – human NPY-Y1 potentiation or agonism, primary screen | P25929 | AID 1304 | NPY-Y1 expressing cells, potentiator/agonist activation | 0.37% of 220,000 active | activation, % at 3.6 µM; in the data active = activation above about 33%, passing the limit was not always enough;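 note: cells stimulated with NPY at EC10 then isoproterenol at EC100; 0% = low agonist plus stimulus and 100% = saturating agonist plus stimulus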
Target sequence (P25929 whole entry, looked up): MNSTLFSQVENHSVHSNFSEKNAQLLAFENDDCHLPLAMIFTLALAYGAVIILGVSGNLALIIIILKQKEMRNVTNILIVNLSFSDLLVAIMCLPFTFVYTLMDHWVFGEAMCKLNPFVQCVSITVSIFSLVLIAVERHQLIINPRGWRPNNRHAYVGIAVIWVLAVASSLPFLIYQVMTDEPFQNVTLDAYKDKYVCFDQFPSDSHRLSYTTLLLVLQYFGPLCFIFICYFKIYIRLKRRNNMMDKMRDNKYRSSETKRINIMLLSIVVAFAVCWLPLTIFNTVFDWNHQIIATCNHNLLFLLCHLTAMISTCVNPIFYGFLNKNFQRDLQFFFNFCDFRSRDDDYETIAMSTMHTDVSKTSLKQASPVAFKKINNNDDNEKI
NPY Y1 blocker – blocks the human neuropeptide Y Y1 receptor; AID 1040; inhibition, % at 3.6 µM; 1% of 200,000 active; HEK293-CNG Y1 cells, membrane potential fluorescence; NPY at EC95, then isoproterenol;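 active = inhibition above the campaign mean inhibition of all tested compounds plus 3 SD, cut at about 20% in these data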;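 note: 0% = DMSO wells given NPY plus isoproterenol and 100% = isoproterenol alone without NPY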
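Assay system: HEK293 Y1/CNG channel cell line; Doses: single compound dose of 3.6 µM, 0.4% DMSO; Timing: dye 3 h, compound 60 min room temperature, stimulation 45 min; Technique: Membrane-potential fluorescent dye readout; Measure: % inhibition of NPY effect.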
NPY Y2 blocker – blocks the human neuropeptide Y Y2 receptor; NPY-Y2 expressing cells, antagonist mode; inhibition, % at 2.7 µM; 0.99% of 140,000 active; in the data active = inhibition above about 17%;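 note: 0% = vehicle with agonist challenge and 100% = reference antagonist with challenge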
EP2 mod – modulates human prostaglandin E2 receptor EP2 signaling. P43116. AID 940. induction, % at 25 µM. 0.83% of 260,000 active. EP2-expressing cells, cAMP HTRF FRET, PGE2 co-stimulation;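 active = compounds whose cAMP rise, as percent of the full-agonist control response, exceeds 60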;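 note: rat C6 glioma line stably carrying human EP2 under a CMV promoter; the protocol text gives 20 µM as final concentration; 100% = response of wells given 1 µM PGE2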
NPY-Y2 PAM-ag – human NPY-Y2 potentiation or agonism, primary screen | P49146 | cells expressing NPY-Y2, potentiator/agonist read-out | activation, % at 3.6 µM | 0.45% of 220,000 active; in the data active = activation above about 27%;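 note: cells stimulated with NPY near EC25 plus isoproterenol at EC100; 0% = vehicle plus submaximal agonist and 100% = vehicle plus saturating agonist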
EP2 antag – blocks the human prostaglandin E2 receptor EP2; P43116; C6 glioma cells expressing human EP2, cAMP TR-FRET; cells stimulated with saturating PGE2; inhibition, % at 25 µM; 0.52% of 260,000 active;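 active = percent inhibition above 40 after rounding to a whole number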;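 note: rat C6 glioma host cells with rolipram phosphodiesterase inhibitor present; the protocol text gives 20 µM as final concentration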
NPY1 antag ctr – antagonizes human NPY-Y1, counter-screen to NPY-Y2 antagonists; 19% of 710 active; inhibition, % at 3.6 µM; cell-based NPY-Y1 antagonism counterscreen; shares compounds with NPY Y2 blocker; in the data active = inhibition above about 20%;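 note: cells challenged with NPY then isoproterenol with cAMP sensed through a CNG channel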
NPY2 antag conf – confirmation of human neuropeptide Y receptor Y2 antagonists. shares compounds with NPY Y2 blocker. 32% of 710 active. HEK293 NPY-Y2 CNG channel, membrane potential fluorescence. inhibition, % at 2.8 µM;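 active = mean inhibition of triplicate wells above the hit cutoff set in the primary screen, cut at about 17% in these data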;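 note: 0% = DMSO with NPY challenge and 100% = BIIE0246 high control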
Starred values were filed as active, the others as inactive; x = no result shown.

SMILES	NPY1 pot ag	NPY Y1 blocker	NPY Y2 blocker	EP2 mod	NPY-Y2 PAM-ag	EP2 antag	NPY1 antag ctr	NPY2 antag conf
COC(=O)c1ccccc1NC(=O)Cn1c(-c2nonc2N)nc2ccccc21	-42.9	19.9	38.7*	42.5	-13.0	x	18.6	23.5*
C[N+]1(C)Cc2cc3ccccc3c(-c3ccccc3)c2C1	x	x	x	0.0	x	12.4	x	x
Cn1nc(C(F)(F)F)c(/C=N/OC(=O)c2ccccc2)c1Cl	9.0	-2.3	0.6	12.2	-6.0	-0.3	x	x
COc1ccc(-c2cc3nc(C)c(C)c(NCCCN(C)C)n3n2)cc1	x	x	x	-13.8	x	7.8	x	x
Cc1nnc(Nc2ccccn2)[nH]c1=O	x	x	x	2.5	x	5.5	x	x
Cc1cc(C(F)F)nn1CC(=O)NCc1ccc(Cl)cc1Cl	5.5	8.6	17.1*	17.2	14.7	1.4	-0.8	1.3
Nc1cc(-c2cccs2)nn(CC(=O)NCc2cccc(Cl)c2)c1=O	x	x	x	-80.4	x	8.3	x	x
COc1ccc(/C=C2\CCc3ccccc3C2=O)cc1Cn1nc(C)cc1C	8.8	8.1	17.7*	46.1	-10.1	14.2	9.1	4.3
Cc1ccc(/C=C(\CCC(=O)O)c2nc3ccccc3s2)cc1[N+](=O)[O-]	-21.8	17.9	14.6	2.5	-26.4	3.2	x	x
COC(=O)c1ccccc1NC(=O)c1cccc(NC(=O)C(C)C)c1	-22.5	-0.1	x	32.5	-5.0	4.7	x	x
CN1CCN(C2=C(Cl)C(=O)N(C3CCCCC3)C2=O)CC1	-16.1	-2.6	4.8	24.9	-9.8	5.4	x	x
O=C(NC(c1ccccc1)c1ccccc1)C1(c2cccs2)CCOCC1	4.6	15.5	17.6*	13.2	-3.4	10.4	6.1	4.9
Cc1ccc(OCCN2CCN(c3ncnc4sc(C)c(C)c34)CC2)cc1	-67.6	8.6	12.8	-11.4	5.1	7.3	x	x
Cc1cccc(OCCCSc2nc3ccc(C)cc3[nH]2)c1	-35.3	15.7	17.4*	-7.8	-31.0	15.7	12.3	16.9
COc1ccc(C2Nc3ccccc3C(=O)N2Cc2ccco2)cc1COc1ccc(F)cc1 (configuration not stated)	-49.8	19.6	21.7*	32.2	-20.6	-0.8	9.6	8.8
CCSc1nc(C)c(C(C)=O)cc1C#N	-7.2	6.0	2.5	30.5	7.9	6.7	x	x
Cc1ccc(SCC(=O)NC(=O)Nc2ccc3c(c2)OCCO3)cc1C	-28.2	1.3	19.2*	-3.5	1.4	6.2	8.5	13.7
COCCNS(=O)(=O)c1ccc(OCC(=O)OC)c(Cl)c1	-5.7	2.2	1.5	7.4	0.9	1.4	x	x
CC1(C)CC2(CCCN(C(=S)Nc3ccccc3)C2)CCO1 (configuration not stated)	-0.4	x	x	-7.2	-8.8	2.8	x	x
CCCn1c(SCC(=O)Nc2ccc(OC)cc2OC)nnc1-c1ccccn1	x	x	x	-6.7	x	12.8	x	x
O=C(O)CSc1nnc(-c2ccc3c(c2)OCO3)o1	-31.5	13.9	31.4*	-40.9	-21.6	6.3	17.7	18.0*
CCCc1nnc2n1N=C(c1ccc(OC)c(OC)c1)CS2	-25.1	-0.8	19.4*	57.7	-6.0	8.4	6.3	7.8
CC(=O)C1=C(O)C(=O)N(CCCN2CCOCC2)C1c1ccccc1F (configuration not stated)	x	x	x	-3.9	x	5.4	x	x
O=C(C1CCCC1)N1CCC[C@H]1Cn1nc(-c2ccc3c(c2)OCO3)ccc1=O	x	x	x	-15.6	x	x	x	x
Cc1ccccc1C1c2[nH]c3ccccc3c2CCN1Cc1cccn1-c1ncccn1 (configuration not stated)	-12.0	x	x	28.7	-28.1	8.6	x	x
SMILES	NPY1 pot ag	NPY Y1 blocker	NPY Y2 blocker	EP2 mod	NPY-Y2 PAM-ag	EP2 antag	NPY1 antag ctr	NPY2 antag conf
CCOC(=O)Cn1nc(-c2ccccc2)c2cnc3ccc(CC)cc3c21	2.3	3.6	26.2*	32.9	5.6	x	20.1	12.8
COc1ccc(Cl)cc1NC(=O)c1c(-c2ccccc2)noc1C	-16.9	17.9	24.8*	16.0	-3.1	6.7	18.6	9.8
CCC1=Nc2ccc(Br)cc2C(c2ccccc2)N1CC(=O)OC (configuration not stated)	6.2	14.1	22.7*	13.7	-16.0	14.4	13.0	23.4*
CSc1ccccc1NC(=O)c1ccccn1	5.6	4.2	x	14.8	-2.0	3.7	x	x
COC(=O)c1ccc(OCC(=O)c2ccc(C)c(C)c2)cc1	-14.5	11.9	25.9*	-30.8	-0.6	5.3	16.6	6.2
CCc1[nH]n2c(=O)cc(C)nc2c1-c1ccc(Cl)cc1	x	x	x	-5.2	x	3.3	x	x
CCOC(=O)c1c(-n2cccc2)sc2c1CCCC2=O	1.5	-3.2	25.4*	31.6	11.9	17.1	1.4	2.8
COc1ccccc1Nc1nc2nonc2nc1N1CCCCC1C (configuration not stated)	-10.0	6.1	18.6*	49.7	0.9	10.5	17.2	9.1
Cc1ccc(-c2nnc(N(C(=O)C3CCC3)C(C)C)s2)cc1	x	x	x	-86.0	x	9.9	x	x
COc1ccccc1NC(=S)N(CCN(C)C)Cc1cc2cccc(C)c2[nH]c1=O	x	x	x	-35.1	x	5.0	x	x
COc1ccc(NC(=O)COC(=O)c2c3c(nc4ccccc24)CCCC3)cc1	-29.8	13.3	21.4*	-49.9	-20.6	2.9	8.7	5.9
OCCNCc1cc(Br)ccc1OCc1ccccc1Cl	-68.1	4.8	21.9*	-0.5	-24.7	9.0	9.5	16.1
O=C(CN1CCN(c2cccc(C(F)(F)F)c2)CC1)Nc1cccc(C(F)(F)F)c1	-54.1	5.1	17.4*	-21.1	-11.1	16.8	24.3*	21.6*
CC(=O)N1CCCc2cc(C(O)CN3CCN(c4ccccc4)CC3)ccc21 (configuration not stated)	x	x	x	-29.2	x	7.2	x	x
CN(C(=O)CSc1nnc(-c2ccc(S(=O)(=O)N3CCOCC3)cc2)n1C)C1CCCCC1	x	x	x	-4.5	x	8.9	x	x
CCc1nc(NCCC(C)C)c(C#N)c2c1CCCC2	9.7	2.5	0.7	43.2	0.8	11.6	x	x
CCN(CC)c1ccc(C2C(C(=O)OC(C)C)C(=O)CC(C)(O)C2C(=O)OC(C)C)cc1 (configuration not stated)	-6.9	19.8	18.5*	0.1	9.6	12.0	5.7	4.6
CS(=O)(=O)c1ccc2nc(N)sc2c1	41.0*	17.0	0.0	20.9	7.7	6.4	x	x

Compound activity as filed in PubChem BioAssay.
